ChEMBL document CHEMBL1914385, “Isolation, structure, and biological activities of Fellutamides C and D from an undescribed Metulocladosporiella (Chaetothyriales) using the genome-wide Candida albicans fitness test” (J Nat Prod, 2011)
≈ marks a conversion by molar mass, not a printed value. Calls of active or inactive are those of the source. The rule behind the calls is not given here. Non-standard residues stand in square brackets, D forms with d. Residues, ends and D or L forms follow the SMILES beside them. *: point of attachment. Myristoyl = CCCCCCCCCCCCCC(=O)*; Leu(ol) = CC(C)C[C@H](N)CO

How the values were obtained:
[1] = system: Candida albicans; assay: Antifungal activity against Candida albicans at 200 ug/ml after 24 hrs by NCCLS M27-P broth macrodilution method; format: functional, organism-based
[2] = system: Candida albicans; assay: Antifungal activity against wild-type Candida albicans at 0.01 to 10 ug/mL after 24 hrs by NCCLS M27-P broth macrodilution method; format: functional, organism-based
[3] = system: Candida albicans; assay: Antifungal activity against Candida albicans harboring heterozygous deletion of PRE4/orf19.4230 at 0.01 to 10 ug/mL after 24 hrs by NCCLS M27-P broth macrodilution method; format: functional, organism-based
[4] = system: Candida albicans; assay: Antifungal activity against wild-type Candida albicans at 10 ug/mL after 24 hrs by NCCLS M27-P broth macrodilution method; format: functional, organism-based
[5] = system: Candida albicans; assay: Antifungal activity against Candida albicans harboring heterozygous deletion of PRE4/orf19.4230 at 10 ug/mL after 24 hrs by NCCLS M27-P broth macrodilution method; format: functional, organism-based
[6] = system: Candida albicans; assay: Antifungal activity against Candida albicans after 24 hrs by NCCLS M27-P broth macrodilution method; format: functional
[7] = system: Candida albicans; assay: Antifungal activity against Candida albicans harboring heterozygous deletion of orf19.4088/NUP188 after 24 hrs by NCCLS M27-P broth macrodilution method; format: functional
[8] = system: Candida albicans; assay: Antifungal activity against Candida albicans harboring heterozygous deletion of orf19.5378/SCL1 after 24 hrs by NCCLS M27-P broth macrodilution method; format: functional
[9] = system: Candida albicans; assay: Antifungal activity against Candida albicans harboring heterozygous deletion of orf19.3168/RPN8 after 24 hrs by NCCLS M27-P broth macrodilution method; format: functional
[10] = system: Candida albicans; assay: Antifungal activity against Candida albicans harboring heterozygous deletion of PRE4/orf19.4230 after 24 hrs by NCCLS M27-P broth macrodilution method; format: functional
[11] = system: Candida albicans; assay: Antifungal activity against Candida albicans 2323 after 24 hrs by NCCLS M27-P broth macrodilution method; format: functional; conditions: Candida albicans, 2323, 24 h
In short: (§1)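 MIC panel run in the fitness-test medium (modified RPMI), following an earlier published MIC method.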

[12] = system: Candida tropicalis; assay: Antifungal activity against Candida tropicalis MY1012 after 24 hrs by NCCLS M27-P broth macrodilution method; format: functional; conditions: MY1012, 24 h; in short: as §1
[13] = system: Nakaseomyces glabratus; assay: Antifungal activity against Candida glabrata MY1381 after 24 hrs by NCCLS M27-P broth macrodilution method; format: functional; conditions: MY1381, 24 h; in short: as §1
[14] = system: Clavispora lusitaniae; assay: Antifungal activity against Candida lusitaniae MY1396 after 24 hrs by NCCLS M27-P broth macrodilution method; format: functional; conditions: MY1396, 24 h; in short: as §1
[15] = system: Pichia kudriavzevii; assay: Antifungal activity against Candida krusei ATCC 6258 after 24 hrs by NCCLS M27-P broth macrodilution method; format: functional; conditions: ATCC 6258, 24 h; in short: as §1
[16] = system: Candida parapsilosis; assay: Antifungal activity against Candida parapsilosis ATCC 22019 after 24 hrs by NCCLS M27-P broth macrodilution method; format: functional; conditions: Lodderomyces parapsilosis, ATCC 22019, 24 h; in short: as §1
[17] = system: Aspergillus fumigatus; assay: Antifungal activity against Aspergillus fumigatus MF5668 after 24 hrs by NCCLS M27-P broth macrodilution method; format: functional; conditions: MF5668, 24 h; in short: as §1
[18] = system: Trichophyton mentagrophytes; assay: Antifungal activity against Trichophyton mentagrophytes MF7004 after 24 hrs by NCCLS M27-P broth macrodilution method; format: functional; conditions: MF7004, 24 h; in short: as §1
[19] = system: Staphylococcus aureus; assay: Antibacterial activity against Staphylococcus aureus MB2865; format: functional
[20] = system: PC-3; assay: Growth inhibition of human PC3 cells; format: functional, cell-based
In short: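 PC-3 cells treated for 48 h across an 8-point dose series (final 50 000, 12 500, 3125, 781.3, 195.3, 48.8, 12.2, 3.1 nM). Viable cell mass was measured by ATP luminescence (Vialight) to give IC50.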

[21] = system: Candida albicans; assay: Ratio of gliotoxin IC50 to compound IC50 for Candida albicans 26S proteasome
[22] = system: Candida albicans; assay: Ratio of lactacystin IC50 to compound IC50 for Candida albicans 26S proteasome
[23] = Inhibition of Candida albicans 26S proteasome
In short: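 Chymotrypsin-like proteasome activity measured by luminogenic Proteasome-Glo assay, with modifications. Used whole-cell extracts of exponential-phase C. albicans, about 10⁶ cell equivalents per assay.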

[24] = system: A549; assay: Growth inhibition of human A549 cells at 3.1 to 50000 nM

SMILES	Activity [2]	Activity [3]	MIC [6] [mg/L]	MIC [7] [mg/L]	MIC [8] [mg/L]	MIC [9] [mg/L]	MIC [10] [mg/L]	MIC [11] [mg/L]	MIC [12] [mg/L]	MIC [13] [mg/L]	MIC [14] [mg/L]	MIC [15] [mg/L]	MIC [16] [mg/L]	MIC [17] [mg/L]	MIC [18] [mg/L]	MIC [19] [mg/L]	IC50 [20] [µM]	Ratio IC50 [21]	Ratio IC50 [22]	IC50 [23] [mg/L]	also measured
CC(=O)N[C@@H](CSC(=O)[C@]1([C@@H](O)C(C)C)NC(=O)[C@H](C)[C@@H]1O)C(=O)O																					Activity [1]: inactive
CCCCCCCCCCCCCC(=O)N[C@@H](CC(N)=O)C(=O)N[C@@H](CCC(N)=O)C(=O)N[C@H](C=O)CC(C)C (Myristoyl-Asn-Gln-Leu-aldehyde)	Active	Active																			
CCCCCCCCCCCCCC(=O)N[C@@H](CC(N)=O)C(=O)N[C@@H](CCC(N)=O)C(=O)N[C@H](CO)CC(C)C (Myristoyl-Asn-Gln-[Leu(ol)])																					Activity [4]: inactive; Activity [5]: inactive
CCCCCCCCCCC[C@@H](O)CC(=O)N[C@@H](CC(N)=O)C(=O)N[C@H](C(=O)N[C@H](C=O)C(C)C)C(O)CC(N)=O (stereo partly specified) [FELLUTAMIDE C]			1.25 (≈ 2.13 µM)	2.5 (≈ 4.27 µM)	2.5 (≈ 4.27 µM)	2.5 (≈ 4.27 µM)	2.5 (≈ 4.27 µM)	4 (≈ 6.83 µM)	4 (≈ 6.83 µM)	4 (≈ 6.83 µM)	16 (≈ 27.3 µM)	4 (≈ 6.83 µM)	2 (≈ 3.41 µM)	16 (≈ 27.3 µM)	> 32	> 32	0.44	10	10	0.2 (≈ 0.341 µM)	growth inhibition (GI) [24]: inactive
CCCCCCCCCCC[C@@H](O)CC(=O)N[C@@H](CC(N)=O)C(=O)N[C@H](C(=O)N[C@H](C=O)CC(C)C)C(O)CC(N)=O (stereo partly specified) [FELLUTAMIDE D]	Active	Active	1.25 (≈ 2.08 µM)	10 (≈ 16.7 µM)	10 (≈ 16.7 µM)	10 (≈ 16.7 µM)	10 (≈ 16.7 µM)	16 (≈ 26.7 µM)	8 (≈ 13.3 µM)	8 (≈ 13.3 µM)	32 (≈ 53.4 µM)	8 (≈ 13.3 µM)	8 (≈ 13.3 µM)	32 (≈ 53.4 µM)	> 32	> 32	0.16	10	10	0.2 (≈ 0.333 µM)	growth inhibition (GI) [24]: inactive
CN1C(=O)[C@]23CC4=CC=C[C@H](O)[C@H]4N2C(=O)[C@@]1(CO)SS3 [GLIOTOXIN]			4 (≈ 12.3 µM)																		
